Measurements from ChEMBL document CHEMBL1137731, “Cytotoxicity and TOP1-targeting activity of 8- and 9-amino derivatives of 5-butyl- and 5-(2-N,N-dimethylamino)ethyl-5H-dibenzo[c,h][1,6]naphthyridin-6-ones” (Eur J Med Chem, 2009).

How the values were obtained:
[1] = tested on: RPMI8402 (human); experiment: Cytotoxicity against human RPMI8402 cells by MTT method; conditions: RPMI-8402
[2] = Cytotoxicity against human KB3-1 cells by MTT method; type: functional, cell-based; conditions: KB 3-1
[3] = tested on: P388; experiment: Cytotoxicity against mouse P388 cells by MTT method; type: functional, cell-based
Method in brief: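 MTT assay with P388 mouse leukaemia cells grown in suspension at 37 °C, 5% CO2, in RPMI with 10% heat-inactivated FBS, 2 mM L-glutamine and penicillin/streptomycin. Cells were exposed continuously to varying drug concentrations for 4 days, with a drug-free control, and MTT was read at day 4. The IC50 came from at least two assays, each in six replicate wells.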

[4] = Cytotoxicity against multidrug resistant human KBH5.0 cells overexpressing BCRP by MTT method; type: functional, cell-based; conditions: KBH5.0 cell
[5] = Cytotoxicity against multidrug resistant human KBV1 cells overexpressing MDR1 by MTT method; type: functional, cell-based; conditions: KB-V1
[6] = species on record: Homo sapiens; experiment: Inhibition of human recombinant topoisomerase 1 expressed in Escherichia coli assessed as drug level causing 10% mediated DNA cleavage relative to topotecan
Method in brief: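 Recombinant human TOP1, expressed in E. coli as a T7-system fusion protein, was incubated with drug and 3′-end-labelled plasmid YepG for 30 min at room temperature. Reactions were stopped with SDS and proteinase K (1 h, 37 °C), alkali-denatured, and run on a neutral agarose gel. The read-out was the concentration giving 10% cleavage, expressed relative to topotecan set at 1.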

SMILES | IC50 [1] | IC50 [2] | IC50 [3] | IC50 [4] | IC50 [5] | Activity [6]
CCCCn1c(=O)c2ccc([N+](=O)[O-])cc2c2cnc3cc4c(cc3c21)OCO4 | 480 nM | 310 nM | 700 nM | 360 nM | 850 nM | > 10
CCCCn1c(=O)c2ccc(N)cc2c2cnc3cc4c(cc3c21)OCO4 | 3500 nM | 5800 nM | 6000 nM | 3500 nM | 2500 nM | > 20
CN(C)CCNc1ccc2c(c1)c(=O)n(CCN(C)C)c1c3cc4c(cc3ncc21)OCO4 | 120 nM | 50 nM | 40 nM | 300 nM | 410 nM | > 20
CC[C@@]1(O)C(=O)OCc2c1cc1n(c2=O)Cc2cc3ccccc3nc2-1 [CAMPTOTHECIN] | 6 nM |  | 14 nM |  |  | 0.2
CN(C)CCn1c(=O)c2cc([N+](=O)[O-])ccc2c2cnc3cc4c(cc3c21)OCO4 | 5 nM | 26 nM | 9 nM | 25 nM | 25 nM | 0.2
CCCCn1c(=O)c2cc([N+](=O)[O-])ccc2c2cnc3cc4c(cc3c21)OCO4 | 2400 nM | 400 nM | 150 nM | 500 nM | 300 nM | > 10
CN(C)CCn1c(=O)c2ccc(N)cc2c2cnc3cc4c(cc3c21)OCO4 | 33 nM | 130 nM | 28 nM | 150 nM | 130 nM | 0.5
CC[C@@]1(O)C(=O)OCc2c1cc1n(c2=O)Cc2cc3c(CN(C)C)c(O)ccc3nc2-1 [TOPOTECAN] | 21 nM | 40 nM | 45 nM | 440 nM | 440 nM | 
CCCCn1c(=O)c2cc(NCCN(C)C)ccc2c2cnc3cc4c(cc3c21)OCO4 | 1570 nM | 1700 nM | 780 nM | 1700 nM | 3200 nM | > 20
CN(C)CCn1c(=O)c2ccc([N+](=O)[O-])cc2c2cnc3cc4c(cc3c21)OCO4 | 2 nM | 5 nM | 5 nM | 5 nM | 4 nM | 0.1
CN(C)CCn1c(=O)c2ccc(NC(=O)CN(C)C)cc2c2cnc3cc4c(cc3c21)OCO4 | 35 nM | 36 nM | 35 nM | 120 nM | 190 nM | > 20
CCCCn1c(=O)c2cc(N)ccc2c2cnc3cc4c(cc3c21)OCO4 | 1250 nM | 3200 nM | 280 nM | 3500 nM | 2500 nM | > 20
CN(C)CCNc1ccc2c(=O)n(CCN(C)C)c3c4cc5c(cc4ncc3c2c1)OCO5 | 850 nM | 120 nM | 60 nM | 320 nM | 550 nM | > 20
CCCCn1c(=O)c2ccc(NC(=O)CN(C)C)cc2c2cnc3cc4c(cc3c21)OCO4 | 300 nM | 900 nM | 600 nM | 1900 nM | 2000 nM | > 20
CCCCn1c(=O)c2cc(NC(=O)CN(C)C)ccc2c2cnc3cc4c(cc3c21)OCO4 | 330 nM | 1500 nM | 250 nM | 1600 nM | 2600 nM | > 20
CN(C)CCn1c(=O)c2cc(NC(=O)CN(C)C)ccc2c2cnc3cc4c(cc3c21)OCO4 | 120 nM | 180 nM | 100 nM | 240 nM | 600 nM | > 20
CN(C)CCn1c(=O)c2cc(N)ccc2c2cnc3cc4c(cc3c21)OCO4 | 90 nM | 230 nM | 40 nM | 330 nM | 280 nM | 8
CCCCn1c(=O)c2ccc(NCCN(C)C)cc2c2cnc3cc4c(cc3c21)OCO4 | 1800 nM | 3000 nM | 1800 nM | 3500 nM | 4500 nM | > 20
